Assay results taken from ChEMBL document CHEMBL1154420, “Role of a qnr-like gene in the intrinsic resistance of Enterococcus faecalis to fluoroquinolones” (2007).
≈ marks a conversion by molar mass, not a printed value. Calls of active or inactive are those of the source. The calls are words filed in the database; no cut-off is given here.

How the values were obtained:
Lactococcus lactis [1] = experiment: Antibacterial activity against Lactococcus lactis IL-1419 containing ORI23::qnr-cat promoter mutant by twofold dilution method; format: functional
Procedure, shortened: (§1)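 Heterologous hosts carrying pORI23 or pORI23::qnr-cat (cat reporter downstream of qnr); MICs of ofloxacin, ciprofloxacin, levofloxacin, sparfloxacin and moxifloxacin by standard twofold dilution. Transformants selected on erythromycin 500 μg/ml plus chloramphenicol 20 μg/ml (E. coli DH10B) or erythromycin 5 μg/ml plus chloramphenicol 5 μg/ml (S. aureus, L. lactis). Blood-supplemented agar for L. lactis.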

Escherichia coli [2] = experiment: Antibacterial activity against Escherichia coli DH10B by twofold dilution method; format: functional; conditions: K-12 substr. DH10B; procedure, shortened: as §1
Escherichia coli [3] = experiment: Antibacterial activity against Escherichia coli DH10B containing ORI23 promoter by twofold dilution method; format: functional; conditions: K-12 substr. DH10B; procedure, shortened: as §1
Escherichia coli [4] = experiment: Antibacterial activity against Escherichia coli DH10B containing ORI23::qnr-cat promoter mutant by twofold dilution method; format: functional; conditions: K-12 substr. DH10B; procedure, shortened: as §1
Staphylococcus aureus [5] = experiment: Antibacterial activity against Staphylococcus aureus RN4220 containing ORI23::qnr-cat promoter mutant by twofold dilution method; format: functional; procedure, shortened: as §1
Lactococcus lactis [6] = experiment: Antibacterial activity against Lactococcus lactis IL-1419 by twofold dilution method; format: functional
Procedure, shortened: (§2)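 Heterologous-expression MIC by standard twofold dilution; L. lactis IL-1419 transformed with pORI23 vector or pORI23::qnr-cat by electroporation, selected on erythromycin 5 μg/ml plus chloramphenicol 5 μg/ml; routine growth at 37°C on TS agar with 10% horse blood.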

Lactococcus lactis [7] = experiment: Antibacterial activity against Lactococcus lactis IL-1419 containing ORI23 promoter by twofold dilution method; format: functional; procedure, shortened: as §2
Staphylococcus aureus [8] = experiment: Antibacterial activity against Staphylococcus aureus RN4220 by twofold dilution method; format: functional; procedure, shortened: as §1
Staphylococcus aureus [9] = experiment: Antibacterial activity against Staphylococcus aureus RN4220 containing ORI23 promoter by twofold dilution method; format: functional; procedure, shortened: as §1
Enterococcus faecalis [10] = experiment: Antibacterial activity against Enterococcus faecalis JH2-2 by broth microdilution method; format: functional
Enterococcus faecalis [11] = experiment: Antibacterial activity against Enterococcus faecalis JH2-2-omega-pG1KT mutant with inactivated qnr gene by broth microdilution method; format: functional
Enterococcus faecalis [12] = experiment: Antibacterial activity against Enterococcus faecalis JH2-2-delta-pG1KT mutant by broth microdilution method; format: functional
Enterococcus faecalis [13] = experiment: Antibacterial activity against Enterococcus faecalis JH2-2 containing ORI23 promoter by broth microdilution method; format: functional
Procedure, shortened: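 Broth microdilution MIC in Mueller-Hinton broth per CA-SFM, three independent experiments; JH2-2 host carrying pORI23 vector. Narrow dilution series: ofloxacin 1–128 μg/ml (1, 1.5, 2 … 8, 16, 32, 64, 128), ciprofloxacin 0.5–64 μg/ml (0.5, 0.75, 1 … 4, 8, 16, 32, 64). Growth at 37°C.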

Enterococcus faecalis [14] = experiment: Antibacterial activity against Enterococcus faecalis JH2-2-omega-pG1KT/pORI23::qnr-cat mutant with qnr gene complementation by broth microdilution method; format: functional
Enterococcus faecalis [15] = experiment: Antibacterial activity against Enterococcus faecalis JH2-2 containing ORI23::qnr-cat promoter mutant overexpressing qnr by broth microdilution method; format: functional
Escherichia coli [16] = experiment: Inhibition of Escherichia coli DNA gyrase-mediated Escherichia coli pBR322 DNA supercoiling at 1 ug/mL in presence of 0.9 uM histidine6-tagged Enterococcus faecalis qnr protein preincubated before compound administration by agarose gel electrophoresis
Procedure, shortened: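 Dialyzed C-terminal His6-tagged Qnr (from E. coli BL21(DE3), IPTG 1 mM, Ni-NTA purified, 0.9 μM) preincubated with E. coli gyrase 1 h at 25°C before drug; then 1 U gyrase, 0.5 μg relaxed pBR322, buffer with 1 mM ATP, pH 7.5, 37°C 30 min; readout by 1% agarose gel, ethidium bromide.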

Escherichia coli [17] = experiment: Inhibition of Escherichia coli DNA gyrase-mediated Escherichia coli pBR322 DNA supercoiling at 1 ug/mL by agarose gel electrophoresis
Procedure, shortened: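 Supercoiling assay: 1 U purified E. coli gyrase with 0.5 μg relaxed pBR322 in 35 mM Tris-HCl pH 7.5, 24 mM KCl, 4 mM MgCl2, 2 mM DTT, 1.8 mM spermidine, 1 mM ATP, 6.5% glycerol, 0.1 mg/ml albumin; drug incubated 1 h 25°C then 30 min 37°C; topoisomers resolved on 1% agarose, ethidium bromide, 16 h at 3.5 V/cm.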

Enterococcus faecalis [18] = experiment: microbe, parasite or virus in culture; conditions: ATCC 29212

Row | SMILES | MIC (Lactococcus lactis [1]) [µg/mL] | MIC (Escherichia coli [2]) [µg/mL] | MIC (Escherichia coli [3]) [µg/mL] | MIC (Escherichia coli [4]) [µg/mL] | MIC (Staphylococcus aureus [5]) [µg/mL] | MIC (Lactococcus lactis [6]) [µg/mL] | MIC (Lactococcus lactis [7]) [µg/mL] | MIC (Staphylococcus aureus [8]) [µg/mL] | MIC (Staphylococcus aureus [9]) [µg/mL] | MIC (Enterococcus faecalis [10]) [µg/mL] | MIC (Enterococcus faecalis [11]) [µg/mL] | MIC (Enterococcus faecalis [12]) [µg/mL] | MIC (Enterococcus faecalis [13]) [µg/mL] | MIC (Enterococcus faecalis [14]) [µg/mL] | MIC (Enterococcus faecalis [15]) [µg/mL] | Activity (Escherichia coli [16]) | Activity (Escherichia coli [17]) | MIC (Enterococcus faecalis [18]) [µg/mL]
1 | COc1c(N2C[C@@H]3CCCN[C@@H]3C2)c(F)cc2c(=O)c(C(=O)O)cn(C3CC3)c12 [MOXIFLOXACIN] | 1 (≈ 2.49 µM) | 0.002 (≈ 0.00498 µM) | 0.002 (≈ 0.00498 µM) | 0.032 (≈ 0.0797 µM) | 0.25 (≈ 0.623 µM) | 0.25 (≈ 0.623 µM) | 0.25 (≈ 0.623 µM) |  |  |  |  |  |  |  |  |  |  | 
2 | C[C@H]1COc2c(N3CCN(C)CC3)c(F)cc3c(=O)c(C(=O)O)cn1c23.C[C@H]1COc2c(N3CCN(C)CC3)c(F)cc3c(=O)c(C(=O)O)cn1c23.O [LEVOFLOXACIN] | 2 |  |  | 0.125 | 1 | 0.5 | 0.5 | 0.25 | 0.25 |  |  |  |  |  |  |  |  | 
3 | CC1COc2c(N3CCN(C)CC3)c(F)cc3c(=O)c(C(=O)O)cn1c23 (centres undefined) [OFLOXACIN] | 4 (≈ 11.1 µM) |  |  | 0.125 (≈ 0.346 µM) | 2 (≈ 5.53 µM) | 1 (≈ 2.77 µM) | 1 (≈ 2.77 µM) | 0.5 (≈ 1.38 µM) | 0.5 (≈ 1.38 µM) | 3 (≈ 8.3 µM) | 1.5 (≈ 4.15 µM) | 3 (≈ 8.3 µM) | 3.5 (≈ 9.69 µM) | 32 (≈ 88.6 µM) | 32 (≈ 88.6 µM) | inactive | Active | 2 (≈ 5.53 µM)
4 | C[C@@H]1CN(c2c(F)c(N)c3c(=O)c(C(=O)O)cn(C4CC4)c3c2F)C[C@H](C)N1 [SPARFLOXACIN] | 4 (≈ 10.2 µM) | 0.002 (≈ 0.0051 µM) | 0.004 (≈ 0.0102 µM) | 0.064 (≈ 0.163 µM) | 1 (≈ 2.55 µM) | 0.5 (≈ 1.27 µM) | 0.5 (≈ 1.27 µM) | 0.125 (≈ 0.319 µM) | 0.125 (≈ 0.319 µM) |  |  |  |  |  |  |  |  | 
5 | O=C(O)c1cn(C2CC2)c2cc(N3CCNCC3)c(F)cc2c1=O [CIPROFLOXACIN] |  |  |  | 0.032 (≈ 0.0966 µM) | 2 (≈ 6.04 µM) | 2 (≈ 6.04 µM) | 2 (≈ 6.04 µM) |  |  | 1.5 (≈ 4.53 µM) | 0.75 (≈ 2.26 µM) | 1.75 (≈ 5.28 µM) | 2 (≈ 6.04 µM) | 8 (≈ 24.1 µM) | 8 (≈ 24.1 µM) |  |  | 
